According to publication PMC10498798 (Mycobiology, 2023):
≈ marks a conversion by molar mass, not a printed value. Entries after “also recorded” stand apart in the source; their conditions may differ. Where two headings read alike, the source gives them in different places.

Experiments:
[1] = tested on: NO production in LPS-stimulated RAW 264.7 macrophages; assay: Nitrite; assay type: cell-based, murine
In short: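 RAW 264.7 cells were seeded at 2x10^5 per well and grown to about 70% confluence, then serum-starved in 1% FBS medium. Test compound was given at non-cytotoxic concentrations for 24 h at 37 °C, then cells were stimulated with 1 µg/mL LPS for 24 h. Supernatant nitrite was measured with Griess reagent (30 °C, 20 min) at 550 nm against a sodium nitrite standard curve. Runs were in triplicate, and IC50 came from inhibition-concentration plots.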

RAW 264.7 macrophages = assay: MTT cell viability of RAW 264.7 macrophages; assay type: cell-based, murine
In short: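 RAW 264.7 cells were kept in DMEM with 10% FBS and penicillin/streptomycin at 37 °C, 5% CO2. Exponential-phase cells (5x10^4 per well) were exposed to serially diluted test compound (50-25-12.5-6.25 µg/mL) plus 1 µg/mL LPS for 36 h. MTT (0.5 mg/mL) was then added for 4 h at 37 °C. Formazan was dissolved in DMSO and read at 570 nm. Runs were in triplicate.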

[2] = tested on: Hep-G2 (Human hepatocellular carcinoma); assay: MTT cytotoxic assay, Hep-G2; assay type: cell-based; conditions: for IC50: Homo sapiens, HepG2, 36 h, read-out: IC50 Hep-G2
[3] = tested on: A549 (Human lung carcinoma); assay: MTT cytotoxic assay, A549; assay type: cell-based; conditions: for IC50: Homo sapiens, A549, 36 h, read-out: IC50 A549
[4] = tested on: MCF-7 (Human breast adenocarcinoma); assay: MTT cytotoxic assay, MCF-7; assay type: cell-based; conditions: for IC50: Homo sapiens, MCF7, 36 h, read-out: IC50 MCF-7
[5] = tested on: Vero cells (monkey kidney epithelial cells); assay: MTT cytotoxic assay, Vero cells; assay type: cell-based; conditions: for IC50 Vero: MTT; for IC50: Primates, Vero
[6] = target: T1, porcine pancreatic lipase (Type II) (Sus scrofa, UniProt P00591); assay: Lipase inhibitory assay; assay type: biochemical; conditions: for inhibition at 500 µg/mL / inhibition at 125 µg/mL / inhibition at 250 µg/mL: read-out: Enzyme inhibition (pancreatic lipase)
T1 sequence (P00591 1-450): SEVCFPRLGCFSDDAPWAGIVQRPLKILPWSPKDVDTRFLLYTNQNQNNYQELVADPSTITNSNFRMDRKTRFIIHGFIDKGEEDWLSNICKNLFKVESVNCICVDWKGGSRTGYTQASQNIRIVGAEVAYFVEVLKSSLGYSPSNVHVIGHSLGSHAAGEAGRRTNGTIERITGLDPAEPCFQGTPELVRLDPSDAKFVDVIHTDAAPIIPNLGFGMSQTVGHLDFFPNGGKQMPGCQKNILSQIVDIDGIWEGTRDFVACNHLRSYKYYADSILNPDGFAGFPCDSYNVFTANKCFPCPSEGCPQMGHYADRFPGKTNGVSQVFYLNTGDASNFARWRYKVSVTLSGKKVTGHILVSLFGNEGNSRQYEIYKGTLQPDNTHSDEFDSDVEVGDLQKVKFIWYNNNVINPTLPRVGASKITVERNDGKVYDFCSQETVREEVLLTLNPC
In short: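 Porcine pancreatic lipase (Type II, 0.1 mg) was mixed with 6.66 μM p-nitrophenyl palmitate in ethanol/acetonitrile (2:1, v/v) and test compound in 0.061 M Tris-HCl, pH 8.5. The mixture was incubated at 37 °C for 25 min, stopped with ethanol, and substrate hydrolysis read at 405 nm. Runs were in triplicate. IC50 was estimated from inhibition-versus-concentration plots.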

[7] = tested on: α-glucosidase from Saccharomyces cerevisiae; assay: Alpha-glucosidase inhibitory assay; assay type: biochemical; conditions: for α-glucosidase inhibition rate: concentration of 400 µg/mL; for IC50: read-out: IC50 α-glucosidase, µM equivalent, converted from µg/mL
[8] = 36 h, read-out: IC50 Vero, MTT, 36 h
[9] = Mus musculus, RAW264.7, read-out: NO inhibition
[10] = read-out: IC50 Vero, μM equivalent, converted from µg/mL

Row | Structure (SMILES) | IC50 [2] | IC50 [3] | IC50 [4] | IC50 Vero ([5]; 36 h) | IC50 [5, 8] | inhibition at 1 µg/mL [1, 9] | inhibition at 5 µg/mL [1, 9] | inhibition at 25 µg/mL [1, 9] | Cell survival (RAW 264.7 macrophages; test concentration 1 µg/mL) | Cell survival (RAW 264.7 macrophages; test concentration 5 µg/mL) | Cell survival (RAW 264.7 macrophages; test concentration 25 µg/mL) | Cell survival (RAW 264.7 macrophages; test concentration 50 µg/mL) | inhibition at 500 µg/mL [6] | α-glucosidase inhibition rate [7] | IC50 [5, 10] | IC50 [6] | inhibition at 125 µg/mL [6] | inhibition at 250 µg/mL [6] | IC50 α-glucosidase [7] | IC50 [7] | other results
1 | COc1cc(O)cc(O)c1C(=O)/C=C/c1ccccc1 [Cardamonin, reference compound] | – | – | – | – | – | – | – | – | – | – | – | – | – | – | – | – | – | – | – | – | NO half-maximal inhibitory concentration (IC50) ([1]; LPS-stimulated RAW 264.7): 0.62 µg/mL; NO inhibition ([1]; test concentration 0.81 µg/mL (3 µM), LPS 1 µg/mL): 86.93 ± 0.96%; Cell survival (RAW 264.7 macrophages; test concentration 0.81 µg/mL (3 µM)): 71.80 ± 0.51%
2 | CC(C)[C@@H](C)/C=C/[C@@H](C)[C@H]1CC[C@H]2C3=C[C@@H](O)[C@@]4(O)C[C@@H](O)CC[C@]4(C)[C@H]3CC[C@]12C [Compound (1), cerevisterol] | > 50 µg/mL | > 50 µg/mL | > 50 µg/mL | did not show any cytotoxicity | > 50 µg/mL | 14.4 ± 1.5% | 30.9 ± 1.04% | 48.8 ± 1.43% | 98.05 ± 0.67% | 97.69 ± 1.20% | 96.78 ± 0.63% | 98.40 ± 1.73% | 0% | 12.69 ± 1.06% | – | – | – | – | – | – | IC50 Hep-G2 ([2]; MTT, 36 h): no significant effect; also recorded: did not show any cytotoxicity; IC50 A549 ([3]; MTT, 36 h): no significant effect; also recorded: did not show any cytotoxicity; IC50 MCF-7 ([4]; MTT, 36 h): no significant effect; also recorded: did not show any cytotoxicity; inhibition at 50 µg/mL [1, 9]: 54.2 ± 1.27%
3 | CC(C)[C@@H](C)/C=C/[C@@H](C)[C@H]1CC[C@@H]2[C@]1(C)CC[C@H]1[C@]23C=C[C@]2(C[C@@H](O)CC[C@]12C)OO3 [Compound (2), ergosterol peroxide] | 16.2 µg/mL (≈ 37.8 µM) | 22.5 µg/mL (≈ 52.4 µM) | 27.1 µg/mL (≈ 63.2 µM) | 14.93 µg/mL (≈ 34.8 µM) | – | 28 ± 0.84% | 56.7 ± 1.29% | 81.4 ± 1.35% | 98.08 ± 1.26% | 83.99 ± 1.05% | 60.87 ± 2.21% | 2.18 ± 0.68% | 25.9 ± 1.24% | greater than 50% | 11.5 µM | > 1170 µM | 2.54 ± 1.6% | 11.7 ± 2.13% | 21.89 µg/mL (≈ 51.1 µM) | 51.1 µM | –
4 | CC(C)[C@@H](C)/C=C/[C@@H](C)[C@H]1CCC2=C3C=C[C@@]4(O)C[C@@H](O)CC[C@]4(C)[C@H]3CC[C@@]21C [Compound (3), (3β,5α,22E)-ergosta-6,8(14),22-triene-3,5-diol] | 2.89 µg/mL (≈ 7 µM) | 18.5 µg/mL (≈ 44.9 µM) | 16.5 µg/mL (≈ 39.9 µM) | 18.40 µg/mL (≈ 44.6 µM) | 10.4 µg/mL | 32.8 ± 0.73% | 55.2 ± 1.2% | 71.4 ± 1.38% | 93.19 ± 0.49% | 93.86 ± 1.33% | 82.31 ± 0.78% | 1.70 ± 0.27% | 23.8 ± 2.31% | greater than 50% | 24.2 µM | > 1210 µM | 1.29 ± 1.11% | 12.1 ± 0.95% | 25.81 µg/mL (≈ 62.5 µM) | 60 µM | –
5 | Cc1c2ccncc2c(C)c2c1[nH]c1ccccc12 [Ellipticine, reference compound] | 1.26 µg/mL (≈ 5.12 µM) | 1.38 µg/mL (≈ 5.6 µM) | 2.69 µg/mL (≈ 10.9 µM) | – | 8.61 µg/mL | – | – | – | – | – | – | – | – | – | – | – | – | – | – | – | –
